Bioassay records as filed in PubChem BioAssay.
Most compounds without a hit are left out; they make up all but 2.9% or so of the library.
MC4R barr agon: activates human MC4R beta-arrestin recruitment. hit rate 0.98% among 360,000. P32245. activation, % at 8.9 µM. U2OS MC4R beta-arrestin complementation, luminescence; percent of melanotan II response, DMSO zero. AID 540308;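 active = activation above a per-plate cutoff, the mean activation of sample wells on that plate plus 3 SD, cut at about 8% in these data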
MC4R antag cAMP: antagonists of human melanocortin 4 receptor (MC4R) | P32245 | MC4R-expressing cells, MTII-stimulated cAMP, LANCE TR-FRET | inhibition, % at 6.5 µM | hit rate 0.48% among 360,000;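 active = inhibition above its plate's cutoff, the mean of tested wells on that plate plus 3 SD, cut at about 29% in these data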
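Material: human MC4R-expressing U2OS cells. Probe or stimulus: Melanotan II challenge. Dosing: 6.5 µM single dose. Times: 30-min compound, 1-h challenge, 1-h detection, room temperature. Technique: TR-FRET with Eu-cAMP and labeled anti-cAMP, 671 nm. Replication: singlicate.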
H9c2 TAG inh: inhibitors of triacylglycerol accumulation | H9c2 cells, Nile Red lipid (TAG) fluorescence; cells loaded with 200 µM oleic acid | inhibition, % at 12.5 µM | hit rate 0.66% among 230,000 | AID 651582;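 active = pattern-corrected inhibition of lipid staining of at least 50% with the nuclear-stain viability signal not falling by more than 50%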
Efflux pump mplx: blocks antifungal efflux pumps in multiplex yeast assay | hit rate 0.44% among 330,000 | inhibition, % at 10 µM | S. cerevisiae Candida pump triplex, Nile Red efflux;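 active = plate passing quality check with inhibition over a set limit, or well fluorescence over plate mean plus 4 SD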;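 note: Nile Red retained in pooled yeast measured as flow cytometry median fluorescence; higher means more Nile Red kept so more efflux inhibition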
Calb FLC: C. albicans growth modulation with fluconazole; hit rate 0.57% among 300,000; C. albicans CaCi-2 + fluconazole, Alamar Blue growth, 48 h; growth inhibition, % (no concentration beside the values);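 active = growth inhibition above about 58% in most replicates, limit read from the data, passing the limit was not always enough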;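 note: all wells also contain fluconazole at 8 µg/ml as a sub-toxic cotreatment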
GalR3 antag: human GalR3 antagonism | O60755 | HEK293 GalR3-CNG cAMP membrane potential fluorescence; galR3 body fused to GalR1 C-terminus | inhibition, % at 3 µM | hit rate 0.44% among 360,000 | AID 651719;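 active = inhibition above the screen-wide average plus 3 SD, cut at about 13% in these data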;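 note: forskolin and galanin both at EC90 stimulate the cells; cAMP rise reported by CNG channel membrane potential dye signal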
Target sequence (O60755 1-299 limits assumed): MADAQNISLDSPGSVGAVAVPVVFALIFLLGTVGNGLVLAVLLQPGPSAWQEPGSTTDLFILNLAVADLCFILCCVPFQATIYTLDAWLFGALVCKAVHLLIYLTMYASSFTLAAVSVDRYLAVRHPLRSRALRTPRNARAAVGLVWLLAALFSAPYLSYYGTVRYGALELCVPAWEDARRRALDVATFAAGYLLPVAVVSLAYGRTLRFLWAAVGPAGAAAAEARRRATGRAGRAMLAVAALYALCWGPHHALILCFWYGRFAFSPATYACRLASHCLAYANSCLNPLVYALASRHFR
Cmpd fluor yeast: compound fluorescence in yeast efflux pump counter-screen | AID 588517 | S. cerevisiae AD/pABC3, flow cytometry | fluorescence ratio to DMSO, % at 10 µM | hit rate 4% among 1,700 | shares compounds with Efflux pump mplx;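 active = fluorescence ratio to DMSO above its plate's cutoff, the plate mean ratio plus 5 SD, cut at about 210% in these data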;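 note: unstained yeast with no Nile Red so the signal is compound autofluorescence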
CaMdr1 efflux inh: inhibitors of Candida albicans Mdr1 efflux pump; shares compounds with Efflux pump mplx; S. cerevisiae AD/CaMDR1, Nile Red efflux, flow cytometry; inhibition, % at 10 µM; hit rate 1% among 1,700; in the data active = inhibition above about 26%;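 note: higher means more Nile Red retained so more efflux inhibition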
Cdr2 pump inh: Candida Cdr2 efflux pump inhibition. Nile Red retention ratio vs DMSO, % at 10 µM. hit rate 4% among 1,700. shares compounds with Efflux pump mplx. AID 588520. S. cerevisiae AD/CaCDR2, Nile Red retention, flow cytometry; in the data active = Nile Red retention ratio vs DMSO above about 190%;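 note: higher ratio means more blocking of Cdr2 efflux of the dye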
Cdr1 pump inh: blocks the Candida albicans Cdr1 efflux pump in yeast; shares compounds with Efflux pump mplx; S. cerevisiae AD/CaCDR1, Nile Red efflux, flow cytometry; inhibition, % at 10 µM; hit rate 1% among 1,700;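 active = inhibition above the screen-wide mean plus twice its standard deviation, cut at about 32% in these data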
A number is an active result; - = inactive; . = no result given.

SMILES	MC4R barr agon	MC4R antag cAMP	H9c2 TAG inh	Efflux pump mplx	Calb FLC	GalR3 antag	Cmpd fluor yeast	CaMdr1 efflux inh	Cdr2 pump inh	Cdr1 pump inh
CC(=O)N1CCN(c2ccc(NC(=O)c3ccccc3)cc2)CC1	-	-	-	-	-	-	.	.	.	.
CCCn1c(-c2cc(OC)c(OC)c(OC)c2)nc2c1c(=O)[nH]c(=O)n2Cc1ccccc1	-	-	.	0.7	-	-	-	-	-	-
Cc1ccc(/C=C2\CCC3=C2OC(N)=C(C#N)C3c2ccc(C)cc2)cc1 (configuration not stated)	-	-	-	3.6	-	.	-	-	-	-
O=C(NCCN1CCC(n2c(=O)[nH]c3ccccc32)CC1)c1cccnc1Cl	.	.	.	.	.	-	.	.	.	.
CC(=O)Nc1cccc(-c2cc(NC=O)c3ncc(-c4cccc(C(C)=O)c4)n3c2)c1	-	-	-	.	.	-	.	.	.	.
Cc1cc(C)c(NC(=O)CSc2nnc(-c3ccncc3)n2Cc2ccco2)c(Cl)c1	-	-	-	1.3	-	-	-	-	-	-
CN1CCN(C(=O)CSc2ccc(C(F)(F)F)cc2[N+](=O)[O-])CC1	-	-	.	14	-	-	-	-	-	-
Cc1ccccc1-c1cc(C(=O)NCc2cccs2)nn1CC1CC(c2cccc([N+](=O)[O-])c2)=NO1 (configuration not stated)	-	-	.	-	.	-	.	.	.	.
CC(=O)c1c(C)[nH]c(C(=O)OCC(=O)N2CCN(c3ccccc3)CC2)c1C	-	-	-	.	.	-	.	.	.	.
COc1ccc(CNC(=O)C[C@@H]2C[C@H]3c4cc(NC(=O)NC5CCCC5)ccc4O[C@H]3[C@H](CO)O2)cc1	-	-	-	.	.	-	.	.	.	.
CN(C)S(=O)(=O)c1ccc(C(=O)OC2CCOC2=O)cc1 (configuration not stated)	-	-	.	1.5	-	-	-	-	-	-
Cc1ccc(CSCC(=O)Nc2cc(S(=O)(=O)N3CCOCC3)ccc2OCC(F)(F)F)cc1	-	-	-	.	.	-	.	.	.	.
COc1ccc(C=C2CS(=O)(=O)CC(=Cc3ccc(OC)cc3)C2=O)cc1	-	-	-	.	.	-	.	.	.	.
CCSc1cc(N2CCCC2)nc(-c2ccc(C)cc2)n1	-	-	.	-	-	-	-	-	-	-
COCCn1c(C)cc(C(=O)CSc2nc(C)nc3sc4c(c23)CCC4)c1C	-	-	.	1.6	-	-	-	-	-	-
CCCCCNC(=O)C(c1ccc(C(F)(F)F)cc1)n1c(=O)c(-c2ccco2)nc2ccccc21 (configuration not stated)	.	.	.	.	.	-	.	.	.	.
COc1cc2cc(CN(CCc3ccccc3C)C(=S)NCCCN(C)C)c(=O)[nH]c2cc1OC	-	-	.	8.9	-	-	-	-	-	-
CC(C)Cn1nc(C(=O)Nc2nnc(C3CC3)s2)c2ccccc2c1=O	-	-	-	0.9	.	-	-	-	-	-
CC1Cc2cc(S(=O)(=O)NCc3ccccc3)ccc2N1C(=O)C1CCC1 (configuration not stated)	-	-	.	-	-	-	-	-	-	-
COc1ccc(NC(=S)Nc2ccccc2)c(OC)c1	-	-	-	1.1	-	-	-	-	-	-
CC(C)CC(C(=O)OCC(=O)Nc1cccc(Cl)c1)N1C(=O)C2CC=CCC2C1=O (configuration not stated)	-	-	.	2.7	-	-	-	-	-	-
Cc1cccc(CNc2ncnc3ccc(-c4ccoc4)cc23)c1	-	-	-	-	.	-	.	.	.	.
CC1CN(C=O)CC(C)N1CCN1C(C)CN(C=O)CC1C (configuration not stated)	-	-	-	.	.	-	.	.	.	.
O=c1[nH]c(C2CCN(S(=O)(=O)c3ccccc3C(F)(F)F)CC2)nc2c1nnn2Cc1ccccc1	-	-	.	3.1	-	-	-	-	-	-
CN(C)c1ccc(/C=C2/C=C(c3ccc4c(c3)CCCC4)OC2=O)cc1	-	-	-	0.8	-	-	-	-	-	-
